Measured values: ChEMBL document CHEMBL1151428, “Capability of 11 antipneumococcal antibiotics to select for resistance by multistep and single-step methodologies” (2007)
In brackets after ≈: the same amount, converted by molar mass.

Columns and labels:
Type in all cases: functional
Streptococcus pneumoniae [1] = experiment: Antimicrobial activity against drug-resistant Streptococcus pneumoniae isolate 3009 by NCCLS M7-A7 method
Streptococcus pneumoniae [2] = experiment: Antimicrobial activity against drug-resistant Streptococcus pneumoniae isolate 3665 after 38 passages with moxifloxacin measured after 10 antibiotic-free subculture by multi-step resistance selection technique
Streptococcus pneumoniae [3] = experiment: Antimicrobial activity against drug-resistant Streptococcus pneumoniae isolate 37 by NCCLS M7-A7 method
Streptococcus pneumoniae [4] = experiment: Antimicrobial activity against drug-resistant Streptococcus pneumoniae isolate 2527 after 20 passages with azithromycin measured after 10 antibiotic-free subculture by multi-step resistance selection technique
In short: (§1)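 Mutants selected by daily broth passage in subinhibitory drug in cation-adjusted Mueller-Hinton broth with 5% lysed horse blood. Stability was tested by 10 daily passages on blood agar without antibiotic, then macrodilution MIC.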

Streptococcus pneumoniae [5] = experiment: Antimicrobial activity against drug-resistant Streptococcus pneumoniae isolate 1076 after 35 passages with moxifloxacin measured after 10 antibiotic-free subculture by multi-step resistance selection technique; in short: as §1
Streptococcus pneumoniae [6] = experiment: Antimicrobial activity against drug-resistant Streptococcus pneumoniae isolate 3665 after 26 passages with clarithromycin measured after 10 antibiotic-free subculture by multi-step resistance selection technique
Streptococcus pneumoniae [7] = experiment: Antimicrobial activity against drug-resistant Streptococcus pneumoniae isolate 3665 by NCCLS M7-A7 method
Streptococcus pneumoniae [8] = experiment: Antimicrobial activity against drug-resistant Streptococcus pneumoniae isolate 1077 after 50 passages by multi-step resistance selection technique
In short: (§2)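 Daily serial passage in subinhibitory drug levels in 1 ml cation-adjusted Mueller-Hinton broth with 5% lysed horse blood; fresh broth for tigecycline. Each day, 10 μl were taken from the tube one to two dilutions below the MIC whose turbidity matched the growth control, and used to set the next MIC. MIC by macrodilution.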

Streptococcus pneumoniae [9] = experiment: Antimicrobial activity against drug-resistant Streptococcus pneumoniae isolate 24 after 50 passages by multi-step resistance selection technique; in short: as §2
Streptococcus pneumoniae [10] = experiment: Antimicrobial activity against drug-resistant Streptococcus pneumoniae isolate 1635 by NCCLS M7-A7 method
Streptococcus pneumoniae [11] = experiment: Antimicrobial activity against drug-resistant Streptococcus pneumoniae isolate 3243 after 33 passages with azithromycin measured after 10 antibiotic-free subculture by multi-step resistance selection technique; in short: as §1
Streptococcus pneumoniae [12] = experiment: Antimicrobial activity against drug-resistant Streptococcus pneumoniae isolate 3009 after 19 passages with moxifloxacin measured after 10 antibiotic-free subculture by multi-step resistance selection technique; in short: as §1
Streptococcus pneumoniae [13] = experiment: Antimicrobial activity against drug-resistant Streptococcus pneumoniae isolate 2527 after 14 passages with gemifloxacin measured after 10 antibiotic-free subculture by multi-step resistance selection technique; in short: as §1
Streptococcus pneumoniae [14] = experiment: Antimicrobial activity against drug-resistant Streptococcus pneumoniae isolate 1635 after 49 passages with clarithromycin measured after 10 antibiotic-free subculture by multi-step resistance selection technique
Streptococcus pneumoniae [15] = experiment: Antimicrobial activity against drug-resistant Streptococcus pneumoniae isolate 3665 after 50 passages by multi-step resistance selection technique
In short: (§3)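 Daily serial passage in broth at subinhibitory drug levels: 1 ml cation-adjusted Mueller-Hinton broth with 5% lysed horse blood; fresh broth for tigecycline. Each day 10 μl inoculum taken from the tube one to two dilutions below MIC matching growth-control turbidity, used to set next MIC. Continued until ≥8-fold MIC rise, minimum 14, maximum 50 passages; MIC read by macrodilution.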

Streptococcus pneumoniae [16] = experiment: Antimicrobial activity against drug-resistant Streptococcus pneumoniae isolate 2527 after 14 passages by multi-step resistance selection technique
In short: as §2, with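 “MIC. […]” for “MIC.”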

Streptococcus pneumoniae [17] = experiment: Antimicrobial activity against drug-resistant Streptococcus pneumoniae isolate 3009 after 21 passages by multi-step resistance selection technique
In short: as §2, with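 “MIC. […]” for “MIC.”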

Streptococcus pneumoniae [18] = experiment: Antimicrobial activity against drug-resistant Streptococcus pneumoniae isolate 3413 after 30 passages by multi-step resistance selection technique
In short: (§4)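 Daily serial passage in subinhibitory drug in cation-adjusted Mueller-Hinton broth with 5% lysed horse blood, 1 ml per tube, fresh broth for tigecycline. Each day, 10 μl was taken from the tube one to two dilutions below the MIC whose turbidity matched the growth control and used for the next MIC. Passaging ran until MIC rose ≥8 times, minimum 14 and maximum 50 passages. Clone MICs were read by macrodilution.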

Streptococcus pneumoniae [19] = experiment: Antimicrobial activity against drug-resistant Streptococcus pneumoniae isolate 3243 after 29 passages by multi-step resistance selection technique; in short: as §4
Streptococcus pneumoniae [20] = experiment: Antimicrobial activity against drug-resistant Streptococcus pneumoniae isolate 24 after 14 passages by multi-step resistance selection technique
In short: as §2, with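 “MIC. […]” for “MIC.”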

Streptococcus pneumoniae [21] = experiment: Antimicrobial activity against drug-resistant Streptococcus pneumoniae isolate 3665 after 14 passages by multi-step resistance selection technique
In short: as §2, with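 “MIC. […]” for “MIC.”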

Streptococcus pneumoniae [22] = experiment: Antimicrobial activity against drug-resistant Streptococcus pneumoniae isolate 37 after 14 passages by multi-step resistance selection technique; in short: as §3
Streptococcus pneumoniae [23] = experiment: Antimicrobial activity against drug-resistant Streptococcus pneumoniae isolate 3274 after 48 passages by multi-step resistance selection technique; in short: as §4
Streptococcus pneumoniae [24] = experiment: Antimicrobial activity against drug-resistant Streptococcus pneumoniae isolate 3676 after 14 passages by multi-step resistance selection technique; in short: as §3
Streptococcus pneumoniae [25] = experiment: Antimicrobial activity against drug-resistant Streptococcus pneumoniae isolate 1077 after 15 passages by multi-step resistance selection technique; in short: as §4
Streptococcus pneumoniae [26] = experiment: Antimicrobial activity against drug-resistant Streptococcus pneumoniae isolate 1076 after 14 passages by multi-step resistance selection technique
In short: as §2, with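 “MIC. […]” for “MIC.”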

SMILES	MIC (Streptococcus pneumoniae [1]) [µg/mL]	MIC (Streptococcus pneumoniae [2]) [µg/mL]	MIC (Streptococcus pneumoniae [3]) [µg/mL]	MIC (Streptococcus pneumoniae [4]) [µg/mL]	MIC (Streptococcus pneumoniae [5]) [µg/mL]	MIC (Streptococcus pneumoniae [6]) [µg/mL]	MIC (Streptococcus pneumoniae [7]) [µg/mL]	MIC (Streptococcus pneumoniae [8]) [µg/mL]	MIC (Streptococcus pneumoniae [9]) [µg/mL]	MIC (Streptococcus pneumoniae [10]) [µg/mL]	MIC (Streptococcus pneumoniae [11]) [µg/mL]	MIC (Streptococcus pneumoniae [12]) [µg/mL]	MIC (Streptococcus pneumoniae [13]) [µg/mL]	MIC (Streptococcus pneumoniae [14]) [µg/mL]	MIC (Streptococcus pneumoniae [15]) [µg/mL]	further results
CO/N=C(\C(=O)N[C@@H]1C(=O)N2C(C(=O)O)=C(CSc3nc(=O)c(O)nn3C)CS[C@H]12)c1csc(N)n1 [CEFTRIAXONE]	0.03 (≈ 0.0541 µM)	0.06 (≈ 0.108 µM)	2 (≈ 3.61 µM)	2 (≈ 3.61 µM)	0.016 (≈ 0.0289 µM)	0.03 (≈ 0.0541 µM)	0.06 (≈ 0.108 µM)	0.016 (≈ 0.0289 µM)	2 (≈ 3.61 µM)	0.016 (≈ 0.0289 µM)	0.125 (≈ 0.225 µM)	0.03 (≈ 0.0541 µM)	1 (≈ 1.8 µM)	0.016 (≈ 0.0289 µM)	0.06 (≈ 0.108 µM)	
CN(C)c1cc(NC(=O)CNC(C)(C)C)c(O)c2c1C[C@H]1C[C@H]3[C@H](N(C)C)C(O)=C(C(N)=O)C(=O)[C@@]3(O)C(O)=C1C2=O [TIGECYCLINE]		0.03 (≈ 0.0512 µM)	0.016 (≈ 0.0273 µM)	0.03 (≈ 0.0512 µM)	0.06 (≈ 0.102 µM)	0.03 (≈ 0.0512 µM)	0.016 (≈ 0.0273 µM)	0.016 (≈ 0.0273 µM)	0.03 (≈ 0.0512 µM)	0.016 (≈ 0.0273 µM)	0.06 (≈ 0.102 µM)	0.06 (≈ 0.102 µM)	0.03 (≈ 0.0512 µM)	0.016 (≈ 0.0273 µM)	0.016 (≈ 0.0273 µM)	
CO/N=C1\CN(c2nc3c(cc2F)c(=O)c(C(=O)O)cn3C2CC2)CC1CN (configuration not stated) [GEMIFLOXACIN]	0.016 (≈ 0.0411 µM)	0.125 (≈ 0.321 µM)	0.016 (≈ 0.0411 µM)	0.25 (≈ 0.642 µM)	0.5 (≈ 1.28 µM)	0.03 (≈ 0.077 µM)	0.016 (≈ 0.0411 µM)	1 (≈ 2.57 µM)	0.03 (≈ 0.077 µM)	0.016 (≈ 0.0411 µM)	0.03 (≈ 0.077 µM)	0.125 (≈ 0.321 µM)	2 (≈ 5.14 µM)	0.03 (≈ 0.077 µM)	0.06 (≈ 0.154 µM)	MIC (Streptococcus pneumoniae [16]): 2 µg/mL (≈ 5.14 µM); MIC (Streptococcus pneumoniae [17]): 1 µg/mL (≈ 2.57 µM)
CC[C@H]1OC(=O)[C@H](C)C(=O)[C@H](C)[C@@H](O[C@@H]2O[C@H](C)C[C@H](N(C)C)[C@H]2O)[C@](C)(OC)C[C@@H](C)C(=O)[C@H](C)[C@H]2N(CCCCn3cnc(-c4cccnc4)c3)C(=O)O[C@]12C [TELITHROMYCIN]	0.016 (≈ 0.0197 µM)	0.125 (≈ 0.154 µM)	0.25 (≈ 0.308 µM)	0.03 (≈ 0.0369 µM)	1 (≈ 1.23 µM)	0.06 (≈ 0.0739 µM)	0.125 (≈ 0.154 µM)			0.004 (≈ 0.00493 µM)	0.06 (≈ 0.0739 µM)	0.008 (≈ 0.00985 µM)	0.004 (≈ 0.00493 µM)	0.016 (≈ 0.0197 µM)		MIC (Streptococcus pneumoniae [18]): 0.25 µg/mL (≈ 0.308 µM); MIC (Streptococcus pneumoniae [19]): 0.06 µg/mL (≈ 0.0739 µM); MIC (Streptococcus pneumoniae [20]): 32 µg/mL (≈ 39.4 µM); MIC (Streptococcus pneumoniae [21]): 2 µg/mL (≈ 2.46 µM); MIC (Streptococcus pneumoniae [22]): 4 µg/mL (≈ 4.93 µM); MIC (Streptococcus pneumoniae [23]): 0.5 µg/mL (≈ 0.616 µM); MIC (Streptococcus pneumoniae [24]): 2 µg/mL (≈ 2.46 µM); MIC (Streptococcus pneumoniae [25]): 0.25 µg/mL (≈ 0.308 µM); MIC (Streptococcus pneumoniae [26]): > 64 µg/mL
C[C@@H](O)[C@H]1C(=O)N2C(C(=O)O)=C(SCCNC=N)C[C@H]12 [IMIPENEM ANHYDROUS]	0.008 (≈ 0.0267 µM)	0.03 (≈ 0.1 µM)	0.5 (≈ 1.67 µM)	0.5 (≈ 1.67 µM)	0.008 (≈ 0.0267 µM)	0.03 (≈ 0.1 µM)	0.03 (≈ 0.1 µM)	0.008 (≈ 0.0267 µM)	0.5 (≈ 1.67 µM)	0.002 (≈ 0.00668 µM)	0.03 (≈ 0.1 µM)	0.008 (≈ 0.0267 µM)	0.125 (≈ 0.418 µM)	0.002 (≈ 0.00668 µM)	0.016 (≈ 0.0534 µM)	
